Source: PubChem (Johns Hopkins Ion Channel Center)
KCNQ1 act: potentiates or activates the human KCNQ1 potassium channel | P51787 | CHO-K1 KCNQ1, thallium flux FluxOR fluorescence; active compounds read high | B-score at 10 µM | 310,000 compounds, 0.35% hits | AID 2648;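 active means fluorescence ratio B-score, a plate-corrected score, at least three library SD, with initial intensity B-score within 5 SD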
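System: CHO-K1 cells stably expressing KCNQ1 / Medium: assay buffer for compound exposure, DMSO matched across wells / Reagent: thallium- and potassium-containing depolarizing buffer / Compound: one concentration, matched DMSO / Incubation: 20 min compound pretreatment at room temperature / Measured by: kinetic FluxOR fluorescence, 10 s baseline plus 110 s post-stimulus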
KCNQ1 block: human KCNQ1 channel inhibition; P51787; CHO-K1 KCNQ1, FluxOR thallium flux fluorescence; active compounds read high; B-score at 10 µM; 310,000 compounds, 1.3% hits; AID 2642;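 active means compounds whose thallium flux B-score, printed positive for inhibition, exceeds three library SD while starting fluorescence stays within three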;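 further: channel opened by potassium depolarization with thallium stimulus after 20 min compound exposure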
hERG protect: hERG (human) protection from proarrhythmic block; activation (rescue from dofetilide block), less the hit threshold, % at 10 µM; CHO-hERG, FluxOR thallium flux, dofetilide IC70 present; Q12809; AID 1511; 310,000 compounds, 0.51% hits;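 active means activation above the mean of controls blocked by dofetilide plus 5 SD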;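 further: thallium influx through hERG after potassium depolarization seen as dye fluorescence rise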
KCNK9 inh: human KCNK9 channel inhibition; 310,000 compounds, 1.2% hits; HEK293 KCNK9, FluxOR thallium flux fluorescence; active compounds read low; AID 488922; B-score at 10 µM;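 active means ratio B-score over 3 SD below the library mean, with starting fluorescence within 5 SD of its mean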;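 further: negative B-score means less thallium flux so channel inhibition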
KCNK3 inh: human KCNK3 channel inhibition, primary screen | B-score at 10 µM | AID 602410 | CHO-KCNK3 thallium flux, FluxOR fluorescence; active compounds read low | O14649 | 340,000 compounds, 0.84% hits;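 active means B-score under library mean minus 4 SD, starting fluorescence ratio at most library mean plus 5 SD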;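 further: more negative B-score means stronger inhibition of thallium flux through KCNK3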
Kir21 block: Kir2.1 (mouse) channel inhibition. P35561. HEK293-Kir2.1, FluxOR thallium flux fluorescence; active compounds read low. B-score at 10 µM. 310,000 compounds, 0.85% hits. AID 1672;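 active means fluorescence ratio B-score at or below minus 3 SD of library scores, with starting-brightness B-score within 2 SD, cut at about -4.2 in these data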;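 further: channel flux triggered by added potassium and thallium sulfate stimulus; B-score of peak minus minimum fluorescence over baseline after thallium stimulus; more negative B-score means stronger Kir2.1 block with less thallium influx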
Target sequence (P35561 whole entry, looked up): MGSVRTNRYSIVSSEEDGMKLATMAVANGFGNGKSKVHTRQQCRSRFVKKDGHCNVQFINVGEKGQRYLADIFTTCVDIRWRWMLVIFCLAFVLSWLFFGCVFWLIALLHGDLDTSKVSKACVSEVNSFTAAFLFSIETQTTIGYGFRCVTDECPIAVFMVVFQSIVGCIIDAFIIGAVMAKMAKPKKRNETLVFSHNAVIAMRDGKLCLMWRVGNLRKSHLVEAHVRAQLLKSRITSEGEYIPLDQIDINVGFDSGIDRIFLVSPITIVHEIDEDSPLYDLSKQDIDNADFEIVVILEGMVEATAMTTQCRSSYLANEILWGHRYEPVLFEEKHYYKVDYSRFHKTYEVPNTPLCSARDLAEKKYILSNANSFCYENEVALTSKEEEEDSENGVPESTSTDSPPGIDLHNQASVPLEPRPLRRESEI
KCNK3 inh conf: human KCNK3 channel inhibition, confirmation assay. shares compounds with KCNK3 inh. CHO-KCNK3 thallium flux, FluxOR fluorescence; 0% buffer, 100% carvedilol maximal block. ratio percent of control, % at 10 µM. 2,400 compounds, 99% hits;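 active means ratio percent of control, averaged over triplicates, above buffer control mean plus 5 SD, cut at about 64% in these data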;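 further: ratio is the fluorescence rise from min to max over baseline after thallium stimulus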
KCNK3 uninduced: activity in cells without induced KCNK3 expression | non-induced KCNK3 parental cells, FluxOR thallium flux; active compounds read low | thallium flux ratio (lower = more inhibition) at 10 µM | shares compounds with KCNK3 inh | AID 651747 | 2,400 compounds, 40% hits;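 active means thallium flux ratio, averaged over three wells, more than 5 SD below the buffer control mean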;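 further: host cells are CHO cells without KCNK3 induction; ratio is peak minus trough fluorescence over baseline then normalized to buffer controls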
* marks the source's active call; other numbers are inactive results; i = inactive; nt = no result shown. Most compounds without a hit are left out; they make up all but 3.8% or so of the library.

SMILES | KCNQ1 act | KCNQ1 block | hERG protect | KCNK9 inh | KCNK3 inh | Kir21 block | KCNK3 inh conf | KCNK3 uninduced
COc1cc(C(=O)N/N=C/c2ccc(OC(=O)c3cccc(C)c3)c(OC)c2)ccc1O | i | 8* | -21 | i | -8.7* | -1.9 | 82* | i
CC(=O)Nc1ccc(Oc2cc(C#N)c(C#N)cc2N2CCCCCC2)cc1 | nt | nt | nt | nt | -13* | nt | 120* | i
Cc1cccc(C(=O)c2cnc3ccccc3c2-c2ccccc2)c1 | i | i | -19 | -6.7* | -11* | -0.46 | 129* | 0.14*
CCN(CC)CC(=O)Nc1ccccc1SCC(=O)Nc1ccsc1C(=O)OC | i | i | -11 | i | -9.9* | -3.1 | 98* | i
CCCCn1c(N)c(N(CC(C)C)C(=O)C2=NN(c3ccccc3)C(=O)CC2)c(=O)[nH]c1=O | nt | nt | nt | nt | i | nt | nt | nt
Cc1c(Cl)cccc1NC(=O)CSc1nncn1-c1ccccn1 | i | i | -9 | i | i | -0.16 | nt | nt
O=C(NCCc1csc(-c2ccccc2)n1)c1ccc(Br)o1 | i | i | -19 | i | -11* | -1.9 | 92* | i
COc1ccc(CN2C(=NC(=O)C3CC3)SC3CS(=O)(=O)CC32)cc1OC (centres undefined) | i | i | -5 | i | i | -1.2 | nt | nt
CNc1c(NS(=O)(=O)c2ccc(C3CCCCC3)cc2)c(=O)oc2ccccc12 | i | i | -8 | i | -9.4* | -0.61 | 87* | i
COc1ccc(NC(=O)C(C)N2C(=O)C3CC=C(Cl)CC3C2=O)cc1 (centres undefined) | i | i | -3 | i | i | -0.29 | nt | nt
COc1ccccc1OS(=O)(=O)c1ccc(NC(C)=O)cc1 | i | i | -3 | i | i | 0.41 | nt | nt
N#Cc1nc(-c2ccco2)oc1N1CCN(c2cccc(Cl)c2)CC1 | i | i | -10 | i | -9.6* | 1.2 | 111* | i
O=C(Cc1ccc(F)cc1)Nc1nc(-c2ccc(F)c(F)c2)cs1 | i | i | -4 | i | -11* | -0.02 | 130* | i
CCC(=O)N/N=C/c1ccc(OS(=O)(=O)c2ccccc2)cc1 | i | i | -9 | i | i | -0.29 | nt | nt
CCNc1nc(NCC)n2c(SCC(=O)Nc3ccccc3[N+](=O)[O-])nnc2n1 | i | i | -7 | i | i | 1.1 | nt | nt
Cc1ccc(S(=O)(=O)N(C)c2ccc3ccccc3c2)cc1 | i | i | -38 | i | -9.4* | -0.46 | 122* | 0.13*
Cc1ccc(-c2nc(C(Cl)Cl)c3ccccc3n2)cc1 | i | i | -10 | i | -9.2* | 0.54 | 114* | i
O=C(O)c1cc(=O)c2cc(Cl)ccc2o1 | i | i | -8 | i | i | 0 | nt | nt
CC(C(=O)Nc1ccc2c(c1)OCCO2)N(C)CC(=O)Nc1ccccc1Br (centres undefined) | nt | nt | nt | nt | i | nt | nt | nt
COC(=O)c1cc(=O)n(CCc2ccc(OC)cc2)c(=Nc2ccc(F)c(Cl)c2)s1 | i | i | -12 | i | i | -0.75 | nt | nt
CCOc1cc(/C=N/NC(=O)C(O)(c2ccccc2)c2ccccc2)ccc1OC(=O)c1ccco1 | i | i | -14 | i | -8.8* | -0.43 | 83* | i
O=C(O)c1cccc2c1C(=O)c1cc([N+](=O)[O-])ccc1-2 | nt | nt | nt | nt | i | nt | nt | nt
CN1C(=O)C2(OCC(COc3ccc(Cl)cc3)O2)c2ccccc21 (centres undefined) | i | i | 2 | i | i | -0.4 | nt | nt
O=C(CN1C(=O)c2ccccc2C1=O)Nc1cccc(Cl)c1 | i | i | -10 | i | i | -0.42 | nt | nt
CC(=O)n1nc(-c2ccccc2)nc1NCc1cccs1 | i | i | -6 | i | i | -0.2 | nt | nt
CC1(C)NC(=O)N(c2ccc([N+](=O)[O-])c(C(F)(F)F)c2)C1=O | nt | nt | nt | nt | i | nt | nt | nt
